Calls of active or inactive are those of the source. No cut-off for these calls is given here.
Key:
[1] = biological target: T1, Acetylcholinesterase (Rattus norvegicus, UniProt P37136); assay: Inhibition of rat brain AChE using acetylthiocholine iodide as substrate by spectroscopic method
T1 sequence (P37136 whole entry): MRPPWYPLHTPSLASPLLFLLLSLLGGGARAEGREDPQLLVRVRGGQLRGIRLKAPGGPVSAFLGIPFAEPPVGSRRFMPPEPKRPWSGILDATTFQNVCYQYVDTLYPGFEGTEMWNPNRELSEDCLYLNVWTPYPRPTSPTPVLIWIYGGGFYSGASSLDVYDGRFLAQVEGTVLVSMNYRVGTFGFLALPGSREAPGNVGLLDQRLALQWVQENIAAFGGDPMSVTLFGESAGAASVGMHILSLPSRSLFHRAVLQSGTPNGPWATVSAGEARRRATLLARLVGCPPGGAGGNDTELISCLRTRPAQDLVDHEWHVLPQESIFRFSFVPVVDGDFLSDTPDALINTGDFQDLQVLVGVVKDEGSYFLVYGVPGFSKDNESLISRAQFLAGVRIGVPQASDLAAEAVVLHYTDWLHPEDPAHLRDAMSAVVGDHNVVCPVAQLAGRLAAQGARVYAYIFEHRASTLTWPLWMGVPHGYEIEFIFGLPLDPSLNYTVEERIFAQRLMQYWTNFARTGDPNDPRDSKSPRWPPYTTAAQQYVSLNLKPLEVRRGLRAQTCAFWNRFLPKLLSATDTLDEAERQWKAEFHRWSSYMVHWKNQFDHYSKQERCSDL

[2] = Anti-glycosylation activity using BSA assessed as inhibition of AGE formation measured after 30 hrs by fluorescence spectrophotometric method; assay type: functional
In short: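 Glucose-mediated glycation of protein with fluorescent AGE read-out at 370 nm excitation / 440 nm emission. Test compounds dissolved in DMSO at different concentrations. Aminoguanidine positive control. Run in triplicate.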

[3] = system: Mus musculus; assay: Reversal of scopolamine-induced memory impairment in Swiss albino mouse assessed as attenuation of scopolamine-induced amnesia at 2 mg/kg, ip administered 30 mins prior to scopolamine challenge measured on day 4 by Morris water maze test; assay type: functional, organism-based
In short: (§1)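 Swiss albino mice of either sex (20–25 g), five per group. Scopolamine 0.5 mg/kg; agent (2, 5, 10 mg/kg, i.p.) given 30 min before scopolamine ahead of each of the first four trials. Morris water maze: escape latency on days 1–4, time in target quadrant on day 5. Vehicle 10% DMSO. Mean ± SD, two-way ANOVA with Tukey test.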

[4] = system: Mus musculus; assay: Reversal of scopolamine-induced memory impairment in Swiss albino mouse assessed as attenuation of scopolamine-induced […] time at 2 to 10 mg/kg, ip administered 30 mins prior to scopolamine challenge measured on day 4 by Morris water maze test; assay type: functional, organism-based; in short: as §1
[5] = system: Mus musculus; assay: Antialzheimer activity in Swiss albino mouse brain assessed as reversal of scopolamine-induced […] assessed per mg protein at 10 mg/kg, ip (reference value: 1.25 +/- 0.04 nM/min/mg) by spectrophotometric analysis; assay type: functional
[6] = system: Mus musculus; assay: Antialzheimer activity in Swiss albino mouse brain assessed as reversal of scopolamine-induced […] level at 10 mg/kg, ip (reference value: 26.51 +/- 0.79 nM/mg); assay type: functional
In short: (§2)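 Swiss albino mice of either sex (20–25 g), five per group, given scopolamine 0.5 mg/kg with test agent i.p. 30 min before scopolamine. After the water maze protocol, cortex and hippocampus were homogenized in ice-cold phosphate buffer pH 7.4 and spun 14,500 rpm, 15 min, 4 °C. Supernatant used for TBARS (Ohkawa) or reduced GSH (Beutler). Mean ± SD.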

[7] = biological target: T2, Acetylcholinesterase (Rattus norvegicus) (UniProt P37136); assay: Mixed type inhibition of rat brain AChE at 0.01 to 0.1 uM using increasing concentration acetylthiocholine iodide as substrate by Lineweaver-Burk plot analysis
T2 sequence (whole entry): T1 sequence (P37136 whole entry)

[8] = biological target: T2, Acetylcholinesterase (Rattus norvegicus); assay: Potency index, ratio of donepezil IC50 to compound IC50 for inhibition of rat brain AChE
[9] = system: Mus musculus; assay: Reversal of scopolamine-induced memory impairment in Swiss albino mouse assessed as attenuation of scopolamine-induced decreased time spent in target quadrant at 2 to 10 mg/kg, ip administered 30 mins prior to scopolamine challenge measured on day 5 by Morris water maze test
[10] = system: Mus musculus; assay: Antialzheimer activity in Swiss albino mouse brain assessed as reversal of scopolamine-induced reduction in GSH levels at 5 mg/kg, ip (reference value: 21.3 +/- 0.81); assay type: functional; in short: as §2
[11] = system: Mus musculus; assay: Antialzheimer activity in Swiss albino mouse brain assessed as reversal of scopolamine-induced reduction in GSH levels at 10 mg/kg, ip (reference value: 21.3 +/- 0.81); assay type: functional; in short: as §2
[12] = system: Mus musculus; assay: Antialzheimer activity in Swiss albino mouse brain assessed as reversal of scopolamine-induced […] assessed per mg protein at 5 mg/kg, ip (reference value: 1.25 +/- 0.04 nM/min/mg) by spectrophotometric analysis; assay type: functional
[13] = system: Mus musculus; assay: Antialzheimer activity in Swiss albino mouse brain assessed as reversal of scopolamine-induced […] level at 5 mg/kg, ip (reference value: 26.51 +/- 0.79 nM/mg); assay type: functional; in short: as §2

SMILES | IC50 [1] | IC50 [2] | further results
COc1ccc(-c2cc(=O)c3ccc(O)cc3o2)cc1 | 0.035 µM | 42 µM | –
COc1cc(-c2cc(=O)c3ccc(O)cc3o2)cc(OC)c1OC | 0.0442 µM | 51.4 µM | –
COc1ccc(-c2cc(=O)c3ccc(O)cc3o2)cc1OC | 0.0373 µM | 47.4 µM | –
COc1ccc(-c2cc(=O)c3ccc(OCCCN4CCC(C)CC4)cc3o2)cc1 | 0.0077 µM | 42.6 µM | –
N=C(N)NN [PIMAGEDINE] | – | 40.1 µM | –
COc1ccc(-c2cc(=O)c3ccc(OCCCCCCN4CCC(C)CC4)cc3o2)cc1 | 0.0481 µM | 57.2 µM | –
COc1cc2c(cc1OC)C(=O)C(CC1CCN(Cc3ccccc3)CC1)C2 (centres undefined) | – | – | Activity [3]: Active
COc1ccc(-c2cc(=O)c3ccc(OCCN4CCC(C)CC4)cc3o2)cc1OC | 0.00677 µM | 42.1 µM | –
COc1ccc(-c2cc(=O)c3ccc(OCCCN4CCC(C)CC4)cc3o2)cc1OC | 0.00648 µM | 47.7 µM | –
COc1cc(-c2cc(=O)c3ccc(OCCCN4CCC(C)CC4)cc3o2)cc(OC)c1OC | 0.00612 µM | 41.8 µM | –
COc1ccc(-c2cc(=O)c3ccc(OCCCCCN4CCC(C)CC4)cc3o2)cc1 | 0.0156 µM | 55.1 µM | –
COc1ccc(-c2cc(=O)c3ccc(OCCCCN4CCC(C)CC4)cc3o2)cc1 | 0.0135 µM | 48.2 µM | –
COc1cc(-c2cc(=O)c3ccc(OCCN4CCC(C)CC4)cc3o2)cc(OC)c1OC | 0.00587 µM | 37.1 µM | Activity [4]: Active; Activity [5]: 0.85 nmol/min/mg; Activity [6]: 17.6 nM/mg; inhibition [7]: Active; Ratio IC50 [8]: 2; Activity [9]: Active; Activity [10]: 31.7 nM/mg; Activity [11]: 36.8 nM/mg; Activity [12]: 0.97 nmol/min/mg; Activity [13]: 20.14 nM/mg

From ChEMBL document CHEMBL4177645, “Exploration of multi-target potential of chromen-4-one based compounds in Alzheimer's disease: Design, synthesis and biological evaluations” (Bioorg Med Chem, 2017)
